{"source": "ChEMBL document CHEMBL6071151", "about": "“Discovery of Inhibitors Targeting Protein-Protein Interaction between Bacterial RNA Polymerase and NusG as Novel Antimicrobials” (J Med Chem, 2024)", "key": {"Enterococcus faecalis": {"system": "Enterococcus faecalis", "assay": "Antimicrobial activity against Enterococcus faecalis ATCC 19433 assessed as reduction in microbial growth measured after 20 hrs by CLSI based broth microdilution method", "assay_type": "functional", "summary_of_the_method": "(§1)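 Broth microdilution per CLSI in cation-adjusted Mueller-Hinton broth. Two-fold serial dilutions from 256 to 0.25 μg/mL, inoculum about 5 × 10⁵ CFU/mL. Read after 20 h at 37 °C. MIC is the lowest concentration with no visible growth. Run in duplicate.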"}, "Staphylococcus aureus [1]": {"system": "Staphylococcus aureus", "assay": "Antimicrobial activity against Staphylococcus aureus ATCC 25923 assessed as reduction in microbial growth measured after 20 hrs by CLSI based broth microdilution method", "assay_type": "functional", "summary_of_the_method": "as §1"}, "Staphylococcus aureus [2]": {"system": "Staphylococcus aureus", "assay": "Antimicrobial activity against Staphylococcus aureus ATCC 29213 assessed as reduction in microbial growth measured after 20 hrs by CLSI based broth microdilution method", "assay_type": "functional", "summary_of_the_method": "as §1"}, "Streptococcus pneumoniae [3]": {"system": "Streptococcus pneumoniae", "assay": "Antimicrobial activity against Streptococcus pneumoniae ATCC 49619 assessed as reduction in microbial growth measured after 20 hrs by CLSI based broth microdilution method", "assay_type": "functional"}, "Klebsiella pneumoniae": {"system": "Klebsiella pneumoniae", "assay": "Antimicrobial activity against Klebsiella pneumoniae ATCC 700603 assessed as reduction in microbial growth measured after 20 hrs by CLSI based broth microdilution method", "assay_type": "functional", "summary_of_the_method": "as §1"}, "Acinetobacter baumannii": {"system": "Acinetobacter baumannii", "assay": "Antimicrobial activity against Acinetobacter baumannii ATCC 19606 assessed as reduction in microbial growth measured after 20 hrs by CLSI based broth microdilution method", "assay_type": "functional", "summary_of_the_method": "as §1"}, "Pseudomonas aeruginosa": {"system": "Pseudomonas aeruginosa", "assay": "Antimicrobial activity against Pseudomonas aeruginosa ATCC 27853 assessed as reduction in microbial growth measured after 20 hrs by CLSI based broth microdilution method", "assay_type": "functional", "summary_of_the_method": "as §1"}, "Enterobacter cloacae": {"system": "Enterobacter cloacae", "assay": "Antimicrobial activity against Enterobacter cloacae ATCC 13047 assessed as reduction in microbial growth measured after 20 hrs by CLSI based broth microdilution method", "assay_type": "functional", "summary_of_the_method": "as §1"}, "Escherichia coli [4]": {"system": "Escherichia coli", "assay": "Antimicrobial activity against Escherichia coli ATCC 25922 assessed as reduction in microbial growth measured after 20 hrs by CLSI based broth microdilution method", "assay_type": "functional", "summary_of_the_method": "as §1"}, "[5]": {"system": "Staphylococcus epidermidis", "assay": "Antimicrobial activity against Staphylococcus epidermidis ATCC 12228 assessed as reduction in microbial growth measured after 20 hrs by CLSI based broth microdilution method", "assay_type": "functional"}, "[6]": {"system": "Staphylococcus saprophyticus", "assay": "Antimicrobial activity against Staphylococcus saprophyticus ATCC 15305 assessed as reduction in microbial growth measured after 20 hrs by CLSI based broth microdilution method", "assay_type": "functional"}, "Streptococcus pyogenes": {"system": "Streptococcus pyogenes", "assay": "Antimicrobial activity against Streptococcus pyogenes ATCC 19615 assessed as reduction in microbial growth measured after 20 hrs by CLSI based broth microdilution method", "assay_type": "functional"}, "Streptococcus agalactiae": {"system": "Streptococcus agalactiae", "assay": "Antimicrobial activity against Streptococcus agalactiae ATCC 12386 assessed as reduction in microbial growth measured after 20 hrs by CLSI based broth microdilution method", "assay_type": "functional"}, "Streptococcus pneumoniae [7]": {"system": "Streptococcus pneumoniae", "assay": "Antimicrobial activity against Streptococcus pneumoniae TCH8431 (HM-145) assessed as reduction in microbial growth measured after 20 hrs by CLSI based broth microdilution method", "assay_type": "functional"}, "Streptococcus pneumoniae [8]": {"system": "Streptococcus pneumoniae", "assay": "Antimicrobial activity against Streptococcus pneumoniae NP112 (NR-19213) assessed as reduction in microbial growth measured after 20 hrs by CLSI based broth microdilution method", "assay_type": "functional"}, "Streptococcus pneumoniae [9]": {"system": "Streptococcus pneumoniae", "assay": "Antimicrobial activity against Streptococcus pneumoniae clinical isolate CUHK-X01 assessed as reduction in microbial growth measured after 20 hrs by CLSI based broth microdilution method", "assay_type": "functional"}, "Streptococcus pneumoniae [10]": {"system": "Streptococcus pneumoniae", "assay": "Antimicrobial activity against Streptococcus pneumoniae clinical isolate CUHK-X02 assessed as reduction in microbial growth measured after 20 hrs by CLSI based broth microdilution method", "assay_type": "functional"}, "Streptococcus pneumoniae [11]": {"system": "Streptococcus pneumoniae", "assay": "Antimicrobial activity against Streptococcus pneumoniae clinical isolate CUHK-X03 assessed as reduction in microbial growth measured after 20 hrs by CLSI based broth microdilution method", "assay_type": "functional"}, "Streptococcus pneumoniae [12]": {"system": "Streptococcus pneumoniae", "assay": "Antimicrobial activity against Streptococcus pneumoniae clinical isolate CUHK-X04 assessed as reduction in microbial growth measured after 20 hrs by CLSI based broth microdilution method", "assay_type": "functional"}, "Staphylococcus aureus [13]": {"system": "Staphylococcus aureus", "assay": "Antimicrobial activity against Staphylococcus aureus ATCC 25923 assessed as inhibition of microbial growth at 1 times MIC measured after 2 hrs by time-kill assay", "assay_type": "functional, organism-based"}, "Staphylococcus aureus [14]": {"system": "Staphylococcus aureus", "assay": "Antimicrobial activity against community-associated methicillin-resistant Staphylococcus aureus USA300 assessed as inhibition of microbial growth at 1 times MIC measured after 2 hrs by time-kill assay", "assay_type": "functional, organism-based", "summary_of_the_method": "(§2)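 S. aureus (ATCC 25923 or CA-MRSA USA300) in log phase suspended at about 1.5×10^6 CFU/mL in CA-MHB containing compound at multiples of MIC, with a drug-free broth control. Cultures held at 37 °C, aerobic, shaking at 180 rpm. Samples taken at 0, 2, 4 and 6 h, 10-fold diluted in PBS and spotted on Columbia blood agar. Colonies counted after overnight 37 °C as CFU/mL. Triplicate.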"}, "Staphylococcus aureus [15]": {"system": "Staphylococcus aureus", "assay": "Antimicrobial activity against Staphylococcus aureus ATCC 25923 assessed as reduction in bacterial count at 1 times MIC measured after 4 to 6 hrs by time-kill assay", "assay_type": "functional, organism-based", "conditions": "time 4-6 hrs"}, "Staphylococcus aureus [16]": {"system": "Staphylococcus aureus", "assay": "Antimicrobial activity against community-associated methicillin-resistant Staphylococcus aureus USA300 assessed as reduction in bacterial count at 1 times MIC measured after 4 to 6 hrs by time-kill assay", "assay_type": "functional, organism-based", "conditions": "time 4-6 hrs", "summary_of_the_method": "as §2"}, "Staphylococcus aureus [17]": {"system": "Staphylococcus aureus", "assay": "Antimicrobial activity against Staphylococcus aureus ATCC 25923 assessed as reduction in bacterial growth at 4 to 16 times MIC measured over 6 hrs by time-kill assay relative to control", "assay_type": "functional", "design": "scale not given: the % may be the effect or the level left", "summary_of_the_method": "as §2"}, "Staphylococcus aureus [18]": {"system": "Staphylococcus aureus", "assay": "Antimicrobial activity against Staphylococcus aureus ATCC 25923 measuring eradication of bacteria at 4 to 16 times MIC measured over 6 hrs by time-kill assay", "assay_type": "functional", "summary_of_the_method": "as §2"}, "Staphylococcus aureus [19]": {"system": "Staphylococcus aureus", "assay": "Antimicrobial activity against Staphylococcus aureus ATCC 25923 assessed as reduction in bacterial count below the detectable threshold at 4 to 16 times MIC measured within 2 hrs by time-kill assay", "assay_type": "functional, organism-based"}, "Staphylococcus aureus [20]": {"system": "Staphylococcus aureus", "assay": "Antimicrobial activity against community-associated methicillin-resistant Staphylococcus aureus USA300 assessed as reduction in bacterial count below the detectable threshold at 4 to 16 times MIC measured after 4 hrs by time-kill assay", "assay_type": "functional, organism-based", "summary_of_the_method": "as §2"}, "[21]": {"assay": "Inhibition of Bacillus subtilis LgBiT-fused NusG/C-terminal SmBit fused […] CH protein-protein interaction using […] incubated for 20 mins by luminescence based analysis", "summary_of_the_method": "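Split-nanoluciferase competition assay with His-tagged proteins expressed in E. coli BL21(DE3) and Ni-purified. C-SmBiT-β'CH (250 nM in PBS) was preincubated with compound for 10 min at 37 °C. N-LgBiT-NusG (250 nM in PBS) was then added and incubated 10 min at 37 °C. Nano-Glo substrate was added and luminescence read. IC50 determined. Triplicate with technical repeats.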"}, "Escherichia coli [22]": {"system": "Escherichia coli", "assay": "Antimicrobial activity against Escherichia coli K12 transformed with pSL103 assessed as reduction in bacterial growth measured after 30 mins", "assay_type": "functional", "conditions": "K12, 0.5 h"}, "Escherichia coli [23]": {"system": "Escherichia coli", "assay": "Upregulation of cat gene transcription level in Escherichia coli K12 transformed with pSL103 at 1/8 to 1/4 times MIC measured after 30 mins", "assay_type": "functional", "summary_of_the_method": "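Cells lysed with lysozyme in TE, total RNA extracted and reverse transcribed. cat transcript quantified by SYBR Green qPCR, 40 cycles, normalised to gyrB by ΔCT. Triplicates, unpaired t-test.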"}, "Bacillus subtilis [24]": {"system": "Bacillus subtilis", "assay": "Antibacterial activity against Bacillus Subtilis assessed as bacterial transcription by measuring delocalization of GFP-tagged RpoC at 1 time MIC incubated for 30 mins by epifluorescence microscopy based analysis", "assay_type": "functional, organism-based", "summary_of_the_method": "(§3)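 B. subtilis reporter strains expressing GFP fusions, grown overnight on selective LB agar at 37 °C, then overnight in LB with selective antibiotic and xylose, 37 °C, 180 rpm. Cells mounted on 1.2% agarose, imaged by epifluorescence with 100×/1.45 oil objective, FITC (525/50) filter.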"}, "Bacillus subtilis [25]": {"system": "Bacillus subtilis", "assay": "Antibacterial activity against Bacillus Subtilis assessed as bacterial transcription by measuring delocalization of NusG at 1 time MIC incubated for 30 mins by epifluorescence microscopy based analysis", "assay_type": "functional, organism-based", "summary_of_the_method": "as §3"}, "Bacillus subtilis [26]": {"system": "Bacillus subtilis", "assay": "Antibacterial activity against Bacillus Subtilis assessed as bacterial transcription by measuring delocalization of GFP-tagged RpsB at 1 time MIC incubated for 30 mins by epifluorescence microscopy based analysis", "assay_type": "functional, organism-based", "summary_of_the_method": "as §3"}, "Bacillus subtilis [27]": {"system": "Bacillus subtilis", "assay": "Antibacterial activity against Bacillus Subtilis assessed as bacterial transcription by measuring subcellular localization of MreB at 1 time MIC incubated for 30 mins by epifluorescence microscopy based analysis", "assay_type": "functional, organism-based", "summary_of_the_method": "as §3"}}, "note": "Active and inactive are the calls of the source.", "data": [{"compound": "OC(CNCCNc1ccccc1C(F)(F)F)CSc1ccc(C(F)(F)F)cc1", "note": "(centres undefined)", "values": [{"measurement": "MIC", "setting": "Enterococcus faecalis", "value": 8, "unit": "µg/mL"}, {"measurement": "MIC", "setting": "Staphylococcus aureus [1]", "value": 4, "unit": "µg/mL"}, {"measurement": "MIC", "setting": "Staphylococcus aureus [2]", "value": 4, "unit": "µg/mL"}, {"measurement": "MIC", "setting": "Streptococcus pneumoniae [3]", "value": 1, "unit": "µg/mL"}, {"measurement": "MIC", "setting": "Klebsiella pneumoniae", "value": "> 256", "unit": "µg/mL"}, {"measurement": "MIC", "setting": "Acinetobacter baumannii", "value": "> 256", "unit": "µg/mL"}, {"measurement": "MIC", "setting": "Pseudomonas aeruginosa", "value": "> 256", "unit": "µg/mL"}, {"measurement": "MIC", "setting": "Enterobacter cloacae", "value": 32, "unit": "µg/mL"}, {"measurement": "MIC", "setting": "Escherichia coli [4]", "value": 64, "unit": "µg/mL"}, {"measurement": "MIC", "setting": "[5]", "value": 8, "unit": "µg/mL"}, {"measurement": "MIC", "setting": "[6]", "value": 2, "unit": "µg/mL"}, {"measurement": "MIC", "setting": "Streptococcus pyogenes", "value": 8, "unit": "µg/mL"}, {"measurement": "MIC", "setting": "Streptococcus agalactiae", "value": 16, "unit": "µg/mL"}, {"measurement": "MIC", "setting": "Streptococcus pneumoniae [7]", "value": 2, "unit": "µg/mL"}, {"measurement": "MIC", "setting": "Streptococcus pneumoniae [8]", "value": 4, "unit": "µg/mL"}, {"measurement": "MIC", "setting": "Streptococcus pneumoniae [9]", "value": 1, "unit": "µg/mL"}, {"measurement": "MIC", "setting": "Streptococcus pneumoniae [10]", "value": 4, "unit": "µg/mL"}, {"measurement": "MIC", "setting": "Streptococcus pneumoniae [11]", "value": 8, "unit": "µg/mL"}, {"measurement": "MIC", "setting": "Streptococcus pneumoniae [12]", "value": 2, "unit": "µg/mL"}, {"measurement": "Activity", "setting": "Staphylococcus aureus [13]", "value": "Active"}, {"measurement": "Activity", "setting": "Staphylococcus aureus [14]", "value": "Active"}, {"measurement": "Activity", "setting": "Staphylococcus aureus [15]", "value": "Active"}, {"measurement": "Activity", "setting": "Staphylococcus aureus [16]", "value": "Active"}, {"measurement": "Activity", "setting": "Staphylococcus aureus [17]", "value": 100, "unit": "%"}, {"measurement": "Activity", "setting": "Staphylococcus aureus [18]", "value": "<200", "unit": "CFU/ml"}, {"measurement": "Activity", "setting": "Staphylococcus aureus [19]", "value": "Active"}, {"measurement": "Activity", "setting": "Staphylococcus aureus [20]", "value": "Active"}, {"measurement": "IC50", "setting": "[21]", "value": 142, "unit": "µM"}, {"measurement": "MIC", "setting": "Escherichia coli [22]", "value": 16, "unit": "µg/mL"}, {"measurement": "Activity", "setting": "Escherichia coli [23]", "value": "Active"}, {"measurement": "Activity", "setting": "Bacillus subtilis [24]", "value": "Active"}, {"measurement": "Activity", "setting": "Bacillus subtilis [25]", "value": "Active"}, {"measurement": "Activity", "setting": "Bacillus subtilis [26]", "value": "Active"}, {"measurement": "Activity", "setting": "Bacillus subtilis [27]", "value": "Active"}]}]}
